Results on 19 compounds are retold here after PubChem BioAssay.

Assay [1] can be described thus: reduced viability of SK-BR-3 breast cancer cells – cell-based, 24 h, human, pilot screen (AID 572;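 active = viability at or below 10% of carrier control in both of two separate runs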;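 also: compound exposure lasted between 18 and 24 h rather than exactly 24 h; 100% = carrier-treated control wells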). The conditions noted are these: SK-BR-3 viability, CellTiter-Glo luminescence, at 10 µM, stronger effect = lower value. (In general: Cellular ATP, detected with luciferase, serves as a proxy for viable cell number.)
Assay [2] is described as follows: HUVEC growth inhibition – cell-based, human, primary screen (AID 575;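 active = viability at or below 30% in both replicate assays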;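 also: 100% = median of untreated cell wells with 0.1% DMSO on each plate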). Conditions: HUVEC proliferation, CellTiter-Glo luminescence, 72 h; at 10 µM; stronger effect = lower value. The procedure, abridged: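 System – primary HUVEC, no more than 12 passages · Medium – Low-serum (2% FBS) EBM, supplemented · Times – 72 h exposure, 37 °C, 5% CO2, 30 min RT equilibration · Measured by – luminescent ATP assay · Read-out – % viability relative to median vehicle-well signal on each plate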

Assay [3] is described as follows: H69AR cell proliferation blockers – human, duplicate replicates, primary screen (AID 580;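 active = viability at or under a set limit in both replicates, limit being median viability minus 3 SD, cut at about 48% in these data, passing the limit was not always enough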;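 also: 100% = mean luminescence of untreated wells and 0% = no signal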). Conditions: H69AR lung tumor cells viability, ATP luminescence, 72 h; at 10 µM; stronger effect = lower value.
A short description of assay [4]: MRP1 drug-resistance reversers in H69AR cells – cell-based, doxorubicin co-treatment, pilot screen (AID 601). The conditions noted are these: CellTiter-Glo, 72 h, at 10 µM; for differential viability (reversal): stronger effect = higher value.
Assay [5] is described as follows: yeast transport mutant growth inhibition pilot in 384-well plates, post-Golgi transport modulator project (AID 636; in the data active = inhibition above about 31%). Conditions: absorbance 615 nm, about 18 h, stronger effect = higher value.
A short description of assay [6]: growth suppression of yeast trafficking mutant, preliminary HTS, modulators of trafficking downstream of Golgi apparatus project, 1536-format plate, OD 615 nm (AID 637; in the data active = inhibition above about 30%). Conditions: yeast transport mutant growth, absorbance 615 nm, 18 h; stronger effect = higher value.
The mark [7] stands for this setting: H69AR cells + 2 uM doxorubicin, measured here: viability with 2 uM doxorubicin, stronger effect = lower value.
Where [8] appears, read: H69AR cells, compound alone cytotoxicity.

The structures appear in SMILES notation. Active and inactive are the calls of the source.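 The calls were made as follows, unless noted: active = viability loss from added drug above about 55%, and viability with drug at most 40%, in both replicates (limit read from the data, passing the limit was not always enough); inconclusive = both conditions met in only one replicate; inactive = neither replicate meets both conditions.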

The viability is a read-out of living cells in per cent, often relative to untreated cells. Broadly, the inhibition is the relative decrease from the control value, in per cent. For `CN(CCNC(=O)c1ccc(N2CCCC2=O)cc1)CCc1ccccc1`, the viability was 72% (inactive) in assay [1]; 99% (inactive) in assay [2]; 101% (inactive) in assay [3]; 92.6% in assay [4] (setting [7]); 101% in assay [4] (setting [8]). Also, in assay [4] (H69AR cells + 2 uM doxorubicin), the differential viability (reversal) is 8.74% (inactive). Further, the inhibition is -7.95% (inactive) in assay [5] and 4.36% (inactive) in assay [6].
Take `Cc1nn(-c2ccccc2)c2[nH]c(C(F)(F)F)cc(=O)c12`: the viability was 131% (inactive) in assay [1]; 95.6% (inactive) in assay [2]; 108% (inactive) in assay [3]; 118% in assay [4] (setting [7]); 108% in assay [4] (setting [8]). Further, the differential viability (reversal) in assay [4] (H69AR cells + 2 uM doxorubicin) is -10.8% (inactive). Further, the inhibition in assay [5] was -5.62% (inactive); in assay [6] it was 4.36% (inactive).
Turning to `OC1C=CSc2nc3ccccc3n21` (configuration not stated), the viability in assay [1] is 83.5% (inactive); in assay [2] it was 79% (inactive); in assay [3], 66.8% (inactive); in assay [4] (setting [7]), 75%; in assay [4] (setting [8]), 66.8%. In addition, the differential viability (reversal) in assay [4] (H69AR cells + 2 uM doxorubicin) is -8.25% (inactive). In addition, the inhibition in assay [5] was -5.68% (inactive); in assay [6], 1.8% (inactive).
On to `O=C(NCCCN1CCCC1=O)C1CCN(S(=O)(=O)N2CCOCC2)CC1`, for which the viability was 90% (inactive) in assay [1]; 118% (inactive) in assay [2]; 100% (inactive) in assay [3]; 94.8% in assay [4] (setting [7]); 100% in assay [4] (setting [8]). Also, the differential viability (reversal) in assay [4] (H69AR cells + 2 uM doxorubicin) is 5.27% (inactive). Further, the results for the inhibition in assay [5] and in assay [6] were 5.41% (inactive) and -1.45% (inactive), respectively.
As to `CCOC(=O)c1c(C(F)(F)C(F)(F)C(F)(F)C(F)(F)F)n[nH]c1C`, the viability is 63% (inactive) in assay [1]; 79.5% (inactive) in assay [2]; 76.8% (inactive) in assay [3]; 51.7% in assay [4] (setting [7]); 76.8% in assay [4] (setting [8]). The differential viability (reversal) in assay [4] (H69AR cells + 2 uM doxorubicin) is 25.1% (inactive). Also, the inhibition is -5.75% (inactive) in assay [5] and 4% (inactive) in assay [6].
With `COc1nc(NCCc2ccc(OC)c(OC)c2)nc(NC(C)(C)CO)n1`, the viability was 96% (inactive) in assay [1]; 113% (inactive) in assay [2]; 95.5% (inactive) in assay [3]; 87.8% in assay [4] (setting [7]); 95.5% in assay [4] (setting [8]). In assay [4] (H69AR cells + 2 uM doxorubicin), the differential viability (reversal) is 7.75% (inactive). The results for the inhibition in assay [5] and in assay [6] were -3.38% (inactive) and -1.31% (inactive), respectively.
`CC(C)C(=O)N1CCN(c2nc(-c3ccccc3)c3c(c2C#N)CCCC3)CC1`: the viability in assay [1] was 103% (inactive); in assay [2], 74.5% (inactive); in assay [3], 89.2% (inactive); in assay [4] (setting [7]) it was 77.7%; in assay [4] (setting [8]), 89.2%. In assay [4] (H69AR cells + 2 uM doxorubicin), the differential viability (reversal) is 11.5% (inactive). The results for the inhibition in assay [5] and in assay [6] were 8.51% (inactive) and 5.09% (inactive), respectively.
Turning to `Cc1ccc2c(c1)NC(=O)C(CC(=O)NCCCN1CCN(c3cc(Cl)ccc3C)CC1)O2` (configuration not stated), the viability in assay [1] was 75.5% (inactive); in assay [2], 1.67% (active); in assay [3], 22.9% (active); in assay [4] (setting [7]), 40.7%; in assay [4] (setting [8]) it was 22.9%. For the same compound, the differential viability (reversal) in assay [4] (H69AR cells + 2 uM doxorubicin) is -17.8% (inactive). In addition, the inhibition in assay [5] was 3.07% (inactive); in assay [6], 0.98% (inactive).
In the case of `CC1=Nn2c(nnc2-c2ccc(F)cc2)SC1`, the viability was 85% (inactive) in assay [1]; 97% (inactive) in assay [2]; 97.2% (inactive) in assay [3]; 96.6% in assay [4] (setting [7]); 97.2% in assay [4] (setting [8]). For the same compound, the differential viability (reversal) in assay [4] (H69AR cells + 2 uM doxorubicin) is 0.585% (inactive). Also, the inhibition in assay [5] was -5.14% (inactive); in assay [6] it was -2.55% (inactive).
For the compound `Cc1cc(C)nc(SC2=CS(=O)(=O)c3ccccc32)n1`, the viability in assay [1] is 102% (inactive); in assay [2] it was 73.5% (inactive); in assay [3], 14.8% (active); in assay [4] (setting [7]), 22.3%; in assay [4] (setting [8]), 14.8%. Moreover, the differential viability (reversal) in assay [4] (H69AR cells + 2 uM doxorubicin) is -7.5% (inactive). Besides, the results for the inhibition in assay [5] and in assay [6] were -1.2% (inactive) and -1.27% (inactive), respectively.
Take `CC(C)(C)n1ncc2c(=O)n(CC(=O)NCc3ccccc3)cnc21`: the viability is 90% (inactive) in assay [1]; 54.7% (inactive) in assay [2]; 15.5% (active) in assay [3]; 63.9% in assay [4] (setting [7]); 15.5% in assay [4] (setting [8]). The differential viability (reversal) in assay [4] (H69AR cells + 2 uM doxorubicin) was -48.5% (inactive). Moreover, the inhibition in assay [5] is -1.2% (inactive); in assay [6] it was -1.27% (inactive).
Consider `O=C(O)c1cc2cc(F)ccc2[nH]1`, for which the viability in assay [1] is 110% (inactive); in assay [2], 78.4% (inactive); in assay [3] it was 94.5% (inactive); in assay [4] (setting [7]) it was 112%; in assay [4] (setting [8]), 94.5%. Besides, the differential viability (reversal) in assay [4] (H69AR cells + 2 uM doxorubicin) is -17.1% (inactive). In addition, the inhibition was -1.82% (inactive) in assay [5] and -4.67% (inactive) in assay [6].
Take `COc1ccc(-c2nc(C)sc2CC(=O)O)cc1`: the viability was 100% (inactive) in assay [1]; 103% (inactive) in assay [2]; 95.8% (inactive) in assay [3]; 93.3% in assay [4] (setting [7]); 95.8% in assay [4] (setting [8]). In assay [4] (H69AR cells + 2 uM doxorubicin), the differential viability (reversal) is 2.46% (inactive). For the same compound, the results for the inhibition in assay [5] and in assay [6] were -2.21% (inactive) and 1.31% (inactive), respectively.
On to `CCCn1cnc2c(cnn2-c2ccc(F)cc2)c1=O`, for which the viability in assay [1] is 100% (inactive); in assay [2] it was 90.9% (inactive); in assay [3] it was 98.8% (inactive); in assay [4] (setting [7]) it was 97.3%; in assay [4] (setting [8]), 98.8%. Also, the differential viability (reversal) in assay [4] (H69AR cells + 2 uM doxorubicin) was 1.56% (inactive). The inhibition is -0.78% (inactive) in assay [5] and 0.16% (inactive) in assay [6].
As for `Cc1ccc(S(=O)(=O)N2CCN(C(=O)N3CCOCC3)C2c2ccc(N(C)C)cc2)cc1` (configuration not stated), the viability in assay [1] was 106% (inactive); in assay [2] it was 96.3% (inactive); in assay [3], 110% (inactive); in assay [4] (setting [7]), 105%; in assay [4] (setting [8]) it was 110%. Further, the differential viability (reversal) in assay [4] (H69AR cells + 2 uM doxorubicin) is 5.79% (inactive). For the same compound, the inhibition in assay [5] was -6.03% (inactive); in assay [6], 9.64% (inactive).
For `O=C(CSc1nnc(-c2ccccc2Br)o1)Nc1cccc2ccccc12`, the viability in assay [1] is 89% (inactive); in assay [2], 101% (inactive); in assay [3] it was 105% (inactive); in assay [4] (setting [7]) it was 81.2%; in assay [4] (setting [8]), 105%. Moreover, the differential viability (reversal) in assay [4] (H69AR cells + 2 uM doxorubicin) was 24.2% (inactive). The figures for the inhibition in assay [5] and in assay [6] were 0.39% (inactive) and -4.43% (inactive), respectively.
For `Cc1cnc(C(=O)Nc2ccccc2-n2cccc2)cn1`, the viability in assay [1] is 94% (inactive); in assay [2] it was 105% (inactive); in assay [3], 92.4% (inactive); in assay [4] (setting [7]), 88.6%; in assay [4] (setting [8]), 92.4%. The differential viability (reversal) in assay [4] (H69AR cells + 2 uM doxorubicin) was 3.75% (inactive). The figures for the inhibition in assay [5] and in assay [6] were -7.6% (inactive) and -2.73% (inactive), respectively.
`COc1ccc2c3c(c(=O)oc2c1OCC(N)=O)CCCC3`: the viability in assay [1] was 117% (inactive); in assay [2], 117% (inactive); in assay [3] it was 97.6% (inactive); in assay [4] (setting [7]), 81.3%; in assay [4] (setting [8]), 97.6%. The differential viability (reversal) in assay [4] (H69AR cells + 2 uM doxorubicin) was 16.2% (inactive). In addition, the inhibition in assay [5] is -5.48% (inactive); in assay [6] it was -2.55% (inactive).
`CC(C)n1nc(C(=O)Nc2nc3ccc(S(C)(=O)=O)cc3s2)c2ccccc2c1=O`: the viability was 87% (inactive) in assay [1]; 86.1% (inactive) in assay [2]; 67.8% (inactive) in assay [3]; 72% in assay [4] (setting [7]); 67.8% in assay [4] (setting [8]). Moreover, the differential viability (reversal) in assay [4] (H69AR cells + 2 uM doxorubicin) is -4.21% (inactive). Further, the inhibition in assay [5] was -4.86% (inactive); in assay [6] it was 2.73% (inactive).
